pEC50, pIC50, pKd: −log10 of the molar value. The source made the active and inactive calls. The calls are words filed in the database; no cut-off is given here.
Legend:
[1] = AUC (infinity) in Sprague-Dawley rat at 10 mg/kg, po; assay type: ADME, organism-based; parameters: time infinity, dose 10 mg/kg, route oral; details: plasma
In short: (§1)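 Single-dose PK. Rats: male Sprague−Dawley, jugular-catheterized, 1 mg/kg iv in 3:1 PEG400/water (n = 2) and 10 mg/kg po in Pharmatek #6 (n = 3). Female athymic nude mice: 100 mg/kg po in Pharmatek #6 (n = 3). Beagle dogs and male cynomolgus monkeys (n = 3): crossover, 1 mg/kg iv and 10 mg/kg po in 22% HPβCD, overnight fast. Plasma LC-MS/MS to 24 h; noncompartmental parameters, mean ± SD.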

[2] = Oral bioavailability in Sprague-Dawley rat at 10 mg/kg; assay type: ADME, organism-based; details: in vivo
In short: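 Male Sprague-Dawley rats (250–350 g, jugular-catheterized) received a single dose either iv at 1 mg/kg in 3:1 PEG400/water (n = 2) or po at 10 mg/kg in Pharmatek #6 (n = 3). Plasma was sampled at 5 min (iv only), 15 and 30 min, and 1, 2, 4, 6 and 24 h. Samples were analyzed by LC-MS/MS after acetonitrile precipitation. Parameters came from noncompartmental linear-trapezoidal analysis of individual animals.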

[3] = target: Tyrosine-protein kinase ABL1 (Homo sapiens, UniProt P00519); assay: Inhibition of Abl1 in human HEK293 cells after 1 hr by competition binding assay; assay type: cell-based
Tyrosine-protein kinase ABL1, sequence (P00519 whole entry): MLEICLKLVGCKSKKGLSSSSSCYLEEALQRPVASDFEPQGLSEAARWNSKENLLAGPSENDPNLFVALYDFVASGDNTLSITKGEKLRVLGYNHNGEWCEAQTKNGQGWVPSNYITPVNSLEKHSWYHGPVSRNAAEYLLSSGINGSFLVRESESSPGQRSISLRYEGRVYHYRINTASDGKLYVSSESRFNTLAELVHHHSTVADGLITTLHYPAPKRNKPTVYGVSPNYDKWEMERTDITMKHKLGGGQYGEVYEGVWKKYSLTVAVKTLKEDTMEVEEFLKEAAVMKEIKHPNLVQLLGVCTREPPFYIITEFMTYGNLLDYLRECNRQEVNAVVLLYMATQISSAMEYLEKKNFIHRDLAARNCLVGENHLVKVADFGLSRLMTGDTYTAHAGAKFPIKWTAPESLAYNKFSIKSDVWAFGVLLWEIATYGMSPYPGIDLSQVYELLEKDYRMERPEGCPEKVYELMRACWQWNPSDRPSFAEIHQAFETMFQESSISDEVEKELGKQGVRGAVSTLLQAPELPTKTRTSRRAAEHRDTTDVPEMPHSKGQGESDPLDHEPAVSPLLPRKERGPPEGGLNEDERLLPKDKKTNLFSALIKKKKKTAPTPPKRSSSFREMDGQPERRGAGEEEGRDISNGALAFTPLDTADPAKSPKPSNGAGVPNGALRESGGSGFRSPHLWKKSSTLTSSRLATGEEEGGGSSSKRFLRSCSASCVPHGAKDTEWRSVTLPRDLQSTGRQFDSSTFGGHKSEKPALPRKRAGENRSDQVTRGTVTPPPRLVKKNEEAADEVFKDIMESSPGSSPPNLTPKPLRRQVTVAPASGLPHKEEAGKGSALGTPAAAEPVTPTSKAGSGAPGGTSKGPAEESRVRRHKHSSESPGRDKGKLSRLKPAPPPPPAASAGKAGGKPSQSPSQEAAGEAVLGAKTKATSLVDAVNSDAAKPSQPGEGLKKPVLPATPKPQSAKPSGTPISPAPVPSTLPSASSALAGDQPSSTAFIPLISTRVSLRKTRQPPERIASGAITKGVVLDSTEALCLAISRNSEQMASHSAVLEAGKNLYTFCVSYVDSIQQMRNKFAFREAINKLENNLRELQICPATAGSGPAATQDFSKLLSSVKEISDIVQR
In short: (§2)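 KINOMEscan competition binding. Binding reactions ran at rt for 1 h. Unbound kinase was captured on an immobilized affinity ligand and quantified by qPCR. Each kinase was tested individually.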

[4] = target: ALK tyrosine kinase receptor (Homo sapiens, UniProt Q9UM73); assay: Inhibition of ALK in human HEK293 cells after 1 hr by competition binding assay; assay type: cell-based
In short: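 Unbound kinase was captured on immobilized affinity ligand and quantified by qPCR. Kd came from eleven serial 3-fold dilutions, as the mean of duplicates.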

Aurora kinase B = Aurora kinase B (Homo sapiens, UniProt Q96GD4); assay: Inhibition of Aurora B in human HEK293 cells after 1 hr by competition binding assay; assay type: cell-based; in short: as §2
Aurora kinase B, sequence (Q96GD4 whole entry): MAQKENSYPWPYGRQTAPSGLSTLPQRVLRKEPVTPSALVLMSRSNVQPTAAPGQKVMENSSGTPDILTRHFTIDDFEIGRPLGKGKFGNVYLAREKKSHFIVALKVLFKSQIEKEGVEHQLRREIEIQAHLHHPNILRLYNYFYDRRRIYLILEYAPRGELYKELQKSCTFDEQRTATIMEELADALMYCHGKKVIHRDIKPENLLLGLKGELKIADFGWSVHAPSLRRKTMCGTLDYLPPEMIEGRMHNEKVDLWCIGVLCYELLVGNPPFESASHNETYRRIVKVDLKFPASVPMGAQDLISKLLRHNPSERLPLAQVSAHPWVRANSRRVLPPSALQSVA

[5] = target: Mitogen-activated protein kinase 3 (Homo sapiens, UniProt P27361); assay: Inhibition of ERK1 in human HEK293 cells after 1 hr by competition binding assay; assay type: cell-based; in short: as §2
Mitogen-activated protein kinase 3, sequence (P27361 whole entry): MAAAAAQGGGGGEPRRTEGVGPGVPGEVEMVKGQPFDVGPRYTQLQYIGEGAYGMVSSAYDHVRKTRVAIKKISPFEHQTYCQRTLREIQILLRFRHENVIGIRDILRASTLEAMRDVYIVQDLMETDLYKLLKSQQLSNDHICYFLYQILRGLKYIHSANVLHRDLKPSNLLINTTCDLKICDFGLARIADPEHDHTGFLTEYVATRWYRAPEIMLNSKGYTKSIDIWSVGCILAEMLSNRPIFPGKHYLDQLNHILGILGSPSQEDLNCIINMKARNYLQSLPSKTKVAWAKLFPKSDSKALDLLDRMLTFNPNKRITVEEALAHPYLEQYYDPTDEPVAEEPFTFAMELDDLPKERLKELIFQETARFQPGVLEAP

[6] = target: Tyrosine-protein kinase JAK1 (Homo sapiens, UniProt P23458); assay: Inhibition of JAK1 in human HEK293 cells after 1 hr by competition binding assay; assay type: cell-based; in short: as §2
Tyrosine-protein kinase JAK1, sequence (P23458 whole entry): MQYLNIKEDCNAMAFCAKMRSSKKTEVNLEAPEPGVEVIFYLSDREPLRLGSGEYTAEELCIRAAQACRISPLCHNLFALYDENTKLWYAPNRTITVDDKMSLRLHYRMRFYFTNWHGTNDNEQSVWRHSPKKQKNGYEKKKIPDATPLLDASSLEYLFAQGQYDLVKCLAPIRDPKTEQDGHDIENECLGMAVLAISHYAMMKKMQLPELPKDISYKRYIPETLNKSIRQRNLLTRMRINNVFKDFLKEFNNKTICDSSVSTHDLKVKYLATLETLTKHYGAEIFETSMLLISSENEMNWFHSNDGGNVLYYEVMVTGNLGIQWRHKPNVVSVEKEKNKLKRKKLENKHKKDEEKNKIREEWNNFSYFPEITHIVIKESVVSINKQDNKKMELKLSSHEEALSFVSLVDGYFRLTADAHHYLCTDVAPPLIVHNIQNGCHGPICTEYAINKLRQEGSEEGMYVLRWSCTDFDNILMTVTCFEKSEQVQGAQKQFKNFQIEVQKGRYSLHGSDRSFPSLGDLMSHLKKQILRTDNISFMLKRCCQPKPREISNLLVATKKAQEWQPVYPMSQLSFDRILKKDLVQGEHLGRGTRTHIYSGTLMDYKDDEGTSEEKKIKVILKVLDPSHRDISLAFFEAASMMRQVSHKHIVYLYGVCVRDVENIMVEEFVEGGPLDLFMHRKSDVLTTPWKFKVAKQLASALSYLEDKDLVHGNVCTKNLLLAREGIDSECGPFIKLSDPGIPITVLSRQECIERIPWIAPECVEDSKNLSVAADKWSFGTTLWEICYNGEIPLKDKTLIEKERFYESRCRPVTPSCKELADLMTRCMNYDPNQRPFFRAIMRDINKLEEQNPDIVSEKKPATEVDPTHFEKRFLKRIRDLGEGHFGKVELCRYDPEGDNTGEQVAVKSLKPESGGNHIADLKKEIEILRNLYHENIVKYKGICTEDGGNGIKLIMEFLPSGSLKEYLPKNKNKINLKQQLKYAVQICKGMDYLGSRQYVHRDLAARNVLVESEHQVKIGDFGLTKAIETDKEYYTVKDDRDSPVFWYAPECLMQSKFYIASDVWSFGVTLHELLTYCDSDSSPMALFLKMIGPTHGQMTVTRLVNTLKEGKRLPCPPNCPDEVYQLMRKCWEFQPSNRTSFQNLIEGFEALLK

[7] = target: Dual specificity mitogen-activated protein kinase kinase 2 (Homo sapiens, UniProt P36507); assay: Inhibition of MEK2 in human HEK293 cells after 1 hr by competition binding assay; assay type: cell-based; in short: as §2
Dual specificity mitogen-activated protein kinase kinase 2, sequence (P36507 whole entry): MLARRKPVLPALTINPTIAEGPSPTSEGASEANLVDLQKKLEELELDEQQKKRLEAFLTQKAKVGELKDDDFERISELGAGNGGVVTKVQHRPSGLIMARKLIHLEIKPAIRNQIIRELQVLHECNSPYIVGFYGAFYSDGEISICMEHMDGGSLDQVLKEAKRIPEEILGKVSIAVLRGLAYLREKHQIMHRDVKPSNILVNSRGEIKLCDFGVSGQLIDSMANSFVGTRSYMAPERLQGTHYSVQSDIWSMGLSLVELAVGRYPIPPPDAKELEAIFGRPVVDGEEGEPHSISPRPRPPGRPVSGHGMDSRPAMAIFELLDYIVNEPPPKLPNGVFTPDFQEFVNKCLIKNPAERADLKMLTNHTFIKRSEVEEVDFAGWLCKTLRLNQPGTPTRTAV

[8] = target: Serine/threonine-protein kinase PLK1 (Homo sapiens, UniProt P53350); assay: Inhibition of PLK1 in human HEK293 cells after 1 hr by competition binding assay; assay type: cell-based; in short: as §2
Serine/threonine-protein kinase PLK1, sequence (P53350 whole entry): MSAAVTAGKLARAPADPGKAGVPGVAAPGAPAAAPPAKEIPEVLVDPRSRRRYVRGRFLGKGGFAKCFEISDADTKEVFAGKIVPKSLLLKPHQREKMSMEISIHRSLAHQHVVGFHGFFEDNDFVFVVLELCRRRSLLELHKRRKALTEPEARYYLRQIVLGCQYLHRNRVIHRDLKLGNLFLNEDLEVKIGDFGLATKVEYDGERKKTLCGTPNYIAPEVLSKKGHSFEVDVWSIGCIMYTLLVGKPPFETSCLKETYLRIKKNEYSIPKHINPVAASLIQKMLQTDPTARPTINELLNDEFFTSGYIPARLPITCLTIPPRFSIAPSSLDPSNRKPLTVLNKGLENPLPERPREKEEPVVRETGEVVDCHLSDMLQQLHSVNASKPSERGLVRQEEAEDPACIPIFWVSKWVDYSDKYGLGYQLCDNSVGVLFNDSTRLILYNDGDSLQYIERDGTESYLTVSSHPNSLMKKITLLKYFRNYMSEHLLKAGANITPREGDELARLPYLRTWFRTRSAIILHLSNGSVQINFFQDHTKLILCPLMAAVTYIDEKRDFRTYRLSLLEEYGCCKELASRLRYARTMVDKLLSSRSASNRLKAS

COLO-679 = assay: Cytotoxicity against human COLO679 cells expressing BRAF V600E mutant after 72 hrs by cell titer blue assay; assay type: functional, cell-based; details: COLO-679, 72 h
In short: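 Cells were grown in ATCC-recommended media and kept overnight in 0.5% serum. They were then exposed to compound for 72 h, and Cell Titer Blue was added for 3 h. EC50 came from fluorometric concentration−response curves, run in duplicate and repeated at least once.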

[9] = Clearance in beagle dog at 1 mg/kg, iv and 10 mg/kg, po; assay type: ADME, organism-based, Canis lupus familiaris; details: in vivo; in short: as §1
[10] = Half life in beagle dog at 1 mg/kg, iv and 10 mg/kg, po; assay type: ADME, organism-based, Canis lupus familiaris; details: in vivo; in short: as §1
[11] = Cmax in beagle dog at 10 mg/kg, po; assay type: ADME, organism-based, Canis lupus familiaris; parameters: dose 10 mg/kg, route oral; details: in vivo; in short: as §1
[12] = Tmax in beagle dog at 10 mg/kg, po; assay type: ADME, organism-based, Canis lupus familiaris; parameters: dose 10 mg/kg, route oral; details: in vivo
In short: (§3)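 Male non-naive cynomolgus monkeys (2.6–3.4 kg) and beagle dogs (10.3–11.9 kg), n = 3 each, were dosed in a crossover design with a ≥7-day washout. Doses were 10 mg/kg by nasogastric gavage and 1 mg/kg as a saphenous iv bolus, both free base in 22% HPβCD. Animals were fasted overnight until about 4 h post dose. Femoral plasma was sampled from predose to 24 h and analyzed by LC-MS/MS. Parameters came from noncompartmental analysis; mean ± SD reported.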

[13] = Oral bioavailability in Cynomolgus monkey at 10 mg/kg; assay type: ADME, organism-based, Macaca fascicularis; details: in vivo; in short: as §3
Liver = assay: Intrinsic clearance in mouse liver microsomes; assay type: ADME, Microsome
Liver microsomes = assay: Intrinsic clearance in human liver microsomes; assay type: ADME, Microsome
In short: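 Pooled liver microsomes (0.5 mg/mL) were premixed with 0.1 M phosphate buffer pH 7.4, 6.5 mM MgCl2 and test compound (1 μM final, 0.2% DMSO). NADPH (1 mM) started the reaction at 37 °C, in duplicate. Minus-NADPH and testosterone controls were included. Aliquots were taken at 0, 5, 15, 30 and 60 min and quenched in acetonitrile containing internal standard.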

[14] = Half life in human liver microsomes; assay type: ADME, Microsome
In short: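 Pooled liver microsomes (0.5 mg/mL) in 0.1 M phosphate pH 7.4 with 6.5 mM MgCl2 and compound at 1 μM (0.2% DMSO). NADPH (1 mM) started the reaction at 37 °C, with minus-NADPH and testosterone controls. Aliquots taken at 0, 5, 15, 30 and 60 min were quenched in acetonitrile; duplicates.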

Cytochrome P450 1A2 = Cytochrome P450 1A2 (Homo sapiens, UniProt P05177); assay: Inhibition of human CYP1A2; assay type: ADME
Cytochrome P450 1A2, sequence (P05177 whole entry, canonical isoform): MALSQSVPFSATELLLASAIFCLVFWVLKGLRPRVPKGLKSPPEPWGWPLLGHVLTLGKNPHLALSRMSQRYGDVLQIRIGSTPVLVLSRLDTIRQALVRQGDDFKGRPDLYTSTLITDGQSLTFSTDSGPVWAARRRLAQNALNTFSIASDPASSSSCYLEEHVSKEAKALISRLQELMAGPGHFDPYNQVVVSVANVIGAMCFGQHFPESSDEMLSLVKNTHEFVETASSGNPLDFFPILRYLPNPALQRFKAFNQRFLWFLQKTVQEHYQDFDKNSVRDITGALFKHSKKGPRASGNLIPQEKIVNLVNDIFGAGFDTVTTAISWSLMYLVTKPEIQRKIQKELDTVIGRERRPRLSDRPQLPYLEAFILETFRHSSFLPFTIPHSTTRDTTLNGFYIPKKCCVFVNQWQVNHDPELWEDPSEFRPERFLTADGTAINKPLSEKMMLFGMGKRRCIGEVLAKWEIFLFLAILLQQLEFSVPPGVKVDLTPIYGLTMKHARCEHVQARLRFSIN
In short: (§4)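 Pooled human liver microsomes (0.25 mg/mL) with NADPH (1 mM) and five pooled probe substrates (testosterone, diclofenac, dextromethorphan, mephenytoin, phenacetin). Test compound ran at eight concentrations, 0.31−40 μM, 20 min at 37 °C, with pooled control inhibitors in parallel. Isoform-specific metabolites were measured by LC-MS/MS.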

Cytochrome P450 2C9 = Cytochrome P450 2C9 (Homo sapiens, UniProt P11712); assay: Inhibition of human CYP2C9; assay type: ADME; in short: as §4
Cytochrome P450 2C9, sequence (P11712 whole entry): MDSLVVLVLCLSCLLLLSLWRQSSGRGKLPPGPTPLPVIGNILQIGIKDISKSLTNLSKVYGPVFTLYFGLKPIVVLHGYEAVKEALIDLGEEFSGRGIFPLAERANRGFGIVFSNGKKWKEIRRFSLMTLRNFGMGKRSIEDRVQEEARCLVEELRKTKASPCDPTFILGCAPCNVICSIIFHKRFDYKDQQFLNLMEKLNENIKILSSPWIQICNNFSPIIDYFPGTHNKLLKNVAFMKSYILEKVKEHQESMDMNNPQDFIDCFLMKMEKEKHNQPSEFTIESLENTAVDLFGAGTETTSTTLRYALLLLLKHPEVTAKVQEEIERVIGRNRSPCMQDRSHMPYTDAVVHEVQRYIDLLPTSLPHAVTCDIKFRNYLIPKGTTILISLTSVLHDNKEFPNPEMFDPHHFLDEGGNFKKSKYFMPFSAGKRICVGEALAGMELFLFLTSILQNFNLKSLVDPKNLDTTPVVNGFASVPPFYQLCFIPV

Cytochrome P450 2D6 = Cytochrome P450 2D6 (Homo sapiens, UniProt P10635); assay: Inhibition of human CYP2D6; assay type: ADME; in short: as §4
COLO 205 = assay: Antitumor activity against human COLO205 cells xenografted in athymic nude mouse at 30 mg/kg, po bid for 14 days; assay type: functional, organism-based; parameters: dose 30 mg/kg
In short: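 Athymic nude mice carried subcutaneous flank Colo-205 xenografts (1 × 10^6 cells), randomized at 150−200 mm3 (n = 10/group). Oral dosing BID for 14 days in 22% HPβCD against vehicle controls. Caliper volumes W2(L/2) taken three times weekly. Partial regression: volume fell in ≥3 successive measurements to below the starting volume while the tumor stayed palpable.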

Mus musculus [15] = assay: Toxicity in athymic nude mouse xenografted with human COLO205 cells at 30 mg/kg, po bid for 14 days; assay type: organism-based, COLO 205; parameters: dose 30 mg/kg, route oral; details: in vivo, 336 h
In short: (§5)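 Athymic nude mice (20–25 g) were inoculated subcutaneously in the flank with 1×10^6 Colo-205 cells. At 150–200 mm3 they were randomized (n = 10/group) to oral vehicle (22% HPβCD) or 10, 30 or 100 mg/kg BID for 14 days. Calipers were used three times weekly. Body weight and behavior were monitored, with 7–10 days of follow-up after dosing. Partial regression meant volume falling in ≥3 successive measurements, ending below baseline but still palpable.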

Mus musculus [16] = assay: Toxicity in athymic nude mouse xenografted with human COLO205 cells at 100 mg/kg, po bid for 14 days; assay type: organism-based, COLO 205; parameters: dose 100 mg/kg, route oral; details: in vivo, 336 h; in short: as §5
Mus musculus [17] = assay: Toxicity in athymic nude mouse xenografted with human COLO205 cells at 30 mg/kg, po bid for 14 days measured upto 1 week post dosing; assay type: organism-based, COLO 205; parameters: dose 30 mg/kg, route oral; details: in vivo; in short: as §5

`COc1cc2ncnc(Oc3cccc(NC(=O)Nc4cc(C(C)(C)C(F)(F)F)on4)c3)c2cc1OC` [CEP-32496] showed an AUC(0-inf) [1] of 74.4 µM·h, a bioavailability [2] of 94% and a pKd [3] of 8.52. For the same compound, the pKd [4] was < 5.00, the pKd (Aurora kinase B) was < 5.00 and the pKd [5] was < 5.00. For the same compound, the pKd [6] was < 5.00, the pKd [7] was 5.08 and the pKd [8] was < 5.00. It also gave a pEC50 (COLO-679) of 6.68, a clearance [9] of 5 mL/min/kg and a half-life [10] of 12 h. For the same compound, the Cmax [11] was 5.2 µM, the Tmax [12] was 2 h and the bioavailability [13] was 100%. The CLH (Liver) was < 23 µL/min/mg, the CLH (Liver microsomes) was < 23 µL/min/mg and the half-life [14] was > 1 h. For the same compound, the pIC50 (Cytochrome P450 1A2) was < 5.00, the pIC50 (Cytochrome P450 2C9) was < 5.00 and the pIC50 (Cytochrome P450 2D6) was < 5.00. For the same compound, the Activity (COLO 205) was “Active”, the Activity (Mus musculus [15]) was “Non-toxic” and the Activity (Mus musculus [16]) was “Non-toxic”. The Activity (Mus musculus [17]) was “Non-toxic”.
